Source: ChEMBL document CHEMBL1138784, “Rational design, synthesis, and biological evaluation of bis(pyrimido[5,6,1-de]acridines) and bis(pyrazolo[3,4,5-kl]acridine-5-carboxamides) as new anticancer agents” (J Med Chem, 2004)

Tests used:
[1] = Cytotoxicity against human H460M cancer cell line was determined after 144 hr; assay type: functional, cell-based; details: Cancer cell lines
Method in brief: (§1)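 MTT colorimetric assay. Cells seeded by growth characteristics and preincubated 24 h, then exposed to drug for 1 h or 144 h at 37 °C, 5% CO2. H460M, MKN45 and PC-3 were grown in RPMI 1640 with 10% FCS. HCT116 was grown in D-MEM with 10% FBS and 2 mM glutamine.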

MKN-45 = assay: Cytotoxicity against human MKN45 cancer cell line was determined after 144 hr; assay type: functional, cell-based; details: MKN-45, 144 h; method in brief: as §1
LoVo [2] = assay: Ratio of IC50 against sensitive LoVo cell line and that of doxorubicin resistance LoVo cell line was determined after 1 hr exposure; assay type: functional, Homo sapiens
LoVo [3] = assay: Cytotoxicity against doxorubicin resistant LoVo cell line was determined against 144 hrs; assay type: functional, cell-based; details: Homo sapiens
Method in brief: (§2)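 MTT assay on doxorubicin-sensitive LoVo and resistant LoVo/Dx cells, 24 h preincubation, then 1 h or 144 h drug exposure at 37 °C, 5% CO2. IC50 in nM. Resistance index is IC50 on LoVo/Dx divided by IC50 on LoVo.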

Nucleic Acid = assay: Binding site preference is determined as the ratio of Poly (dA-dT)2 to Poly (dG-dC)2; assay type: nucleic-acid assay
Method in brief: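 Ethidium displacement fluorometry at pH 7.0 (10 mM Na2HPO4, 10 mM NaH2PO4, 1 mM EDTA) with 1.26 μM ethidium bromide and 1 μM [poly(dA-dT)]2 or [poly(dG-dC)]2, 20 °C. Ex 546 nm, em 595 nm, drug added serially from a DMSO stock. Preference taken from the [AT]/[GC] ratio of C50 values, counted significant only below 0.7 or above 1.3.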

SNB-19 [4] = assay: Percent growth of CNS SNB-19 cell line was determined at 10e-5 M concentration after 48 hr of exposing; assay type: functional, Homo sapiens
Method in brief: (§3)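 NCI sulforhodamine B screen. Cells seeded by growth rate, 24 h drug-free, then 48 h exposure to 10^-8, 10^-6 or 10^-5 M. Protein-stain optical density expressed as percent growth relative to untreated control (100%); negative values indicate cell kill.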

HCT-116 = assay: Cytotoxicity against human HCT116 cancer cell line was determined after 144 hr; assay type: functional, cell-based; details: HCT-116, 144 h; method in brief: as §1
DU-145 [5] = assay: Percent growth of prostate DU-145 cell line was determined at 10e-6 M concentration after 48 hr of exposing; assay type: functional, Homo sapiens
DU-145 [6] = assay: Percent growth of prostate DU-145 cell line was determined at 10e-8 M concentration after 48 h of exposing; assay type: functional, Homo sapiens
[7] = Percent growth of melanoma LOX IMV1 cell line was determined at 10e-5 M concentration after 48 hr of exposing; assay type: functional, Homo sapiens; method in brief: as §3
[8] = Percent growth of melanoma LOX IMV1 cell line was determined at 10e-6 M concentration after 48 hr of exposing; assay type: functional, Homo sapiens; method in brief: as §3
[9] = Percent growth of melanoma LOX IMV1 cell line was determined at 10e-8 M concentration after 48 hr of exposing; assay type: functional, Homo sapiens; method in brief: as §3
PC-3 = assay: Cytotoxicity against human PC3 cancer cell line was determined after 144 hr; assay type: functional, cell-based; details: PC-3, 144 h; method in brief: as §1
[10] = Cytotoxicity against doxorubicin resistant LoVo cell line was determined against 1 hour; assay type: cell-based; details: Homo sapiens; method in brief: as §2
LoVo [11] = assay: Cytotoxicity against human LoVo cancer cell line was determined after 144 hr; assay type: functional, cell-based; method in brief: as §2
SNB-19 [12] = assay: Percent growth of CNS SNB-19 cell line was determined at 10e-6 M concentration after 48 hr of exposing; assay type: functional, Homo sapiens; method in brief: as §3
SNB-19 [13] = assay: Percent growth of CNS SNB-19 cell line was determined at 10e-8 M concentration after 48 hr of exposing; assay type: functional, Homo sapiens; method in brief: as §3
786-0 [14] = assay: Percent growth of renal 786-O cell line was determined at 10e-5 M concentration after 48 hr of exposing; assay type: functional, Homo sapiens; method in brief: as §3
786-0 [15] = assay: Percent growth of renal 786-O cell line was determined at 10e-6 M concentration after 48 h of exposing; assay type: functional, Homo sapiens; method in brief: as §3
786-0 [16] = assay: Percent growth of renal 786-O cell line was determined at 10e-8 M concentration after 48 h of exposing; assay type: functional, Homo sapiens; method in brief: as §3
MCF7 [17] = assay: Percent growth of breast MCF-7 cell line was determined at 10e-6 M concentration after 48 h of exposing; assay type: functional, Homo sapiens
MCF7 [18] = assay: Percent growth of breast MCF-7 cell line was determined at 10e-8 M concentration after 48 hr of exposing; assay type: functional, Homo sapiens
SW-620 [19] = assay: Percent growth of colon SW-620 cell line was determined at 10e-5 M concentration after 48 hr of exposing; assay type: functional, Homo sapiens; method in brief: as §3
SW-620 [20] = assay: Percent growth of colon SW-620 cell line was determined at 10e-6 M concentration after 48 hr of exposing; assay type: functional, Homo sapiens; method in brief: as §3
SW-620 [21] = assay: Percent growth of colon SW-620 cell line was determined at 10e-8 M concentration after 48 hr of exposing; assay type: functional, Homo sapiens; method in brief: as §3
NCI-H460 [22] = assay: Percent growth of lung NCI-H460 cell line was determined at 10e-5 M concentration after 48 hr of exposing; assay type: functional, Homo sapiens; method in brief: as §3
NCI-H460 [23] = assay: Percent growth of lung NCI-H460 cell line was determined at 10e-6 M concentration after 48 hr of exposing; assay type: functional, Homo sapiens; method in brief: as §3
NCI-H460 [24] = assay: Percent growth of lung NCI-H460 cell line was determined at 10e-8 M concentration after 48 hr of exposing; assay type: functional, Homo sapiens; method in brief: as §3
MOLT-4 [25] = assay: Percent growth of leukemia MOLT-4 cell line was determined at 10e-5 M concentration after 48 hr of exposing; assay type: functional, Homo sapiens; method in brief: as §3
MOLT-4 [26] = assay: Percent growth of leukemia MOLT-4 cell line was determined at 10e-6 M concentration after 48 h of exposing; assay type: functional, Homo sapiens; method in brief: as §3
MOLT-4 [27] = assay: Percent growth of leukemia MOLT-4 cell line was determined at 10e-8 M concentration after 48 hr of exposing; assay type: functional, Homo sapiens; method in brief: as §3
OVCAR-4 [28] = assay: Percent growth of ovarian OVCAR-4 cell line was determined at 10e-5 M concentration after 48 hr of exposing; assay type: functional, Homo sapiens; method in brief: as §3
OVCAR-4 [29] = assay: Percent growth of ovarian OVCAR-4 cell line was determined at 10e-6 M concentration after 48 hr of exposing; assay type: functional, Homo sapiens; method in brief: as §3
OVCAR-4 [30] = assay: Percent growth of ovarian OVCAR-4 cell line was determined at 10e-8 M concentration after 48 hr of exposing; assay type: functional, Homo sapiens; method in brief: as §3
DU-145 [31] = assay: Percent growth of prostate DU-145 cell line was determined at 10e-5 M concentration after 48 hr of exposing; assay type: functional, Homo sapiens
[32] = Cytotoxicity against human LoVo cancer cell line was determined after 1 hr; assay type: cell-based; method in brief: as §2
[33] = Cytotoxicity against human H460M cancer cell line was determined after 1 hr; assay type: cell-based; details: Cancer cell lines; method in brief: as §1
[34] = Cytotoxicity against human MKN45 cancer cell line was determined after 1 hr; assay type: cell-based; details: Cancer cell lines; method in brief: as §1
[35] = Cytotoxicity against human HCT116 cancer cell line was determined after 1 hr; assay type: cell-based; details: HCT-116, 1 h; method in brief: as §1
HT-29 = assay: Cytotoxicity is determined as the concentration required to inhibit the growth of human colon adenocarcinoma (HT-29) cell line; assay type: functional, cell-based
MCF7 [36] = assay: Percent growth of breast MCF-7 cell line was determined at 10e-5 M concentration after 48 hr of exposing; assay type: functional, Homo sapiens
[37] = Cytotoxicity against human PC3 cancer cell line was determined after 1 hr; assay type: cell-based; details: Cancer cell lines; method in brief: as §1

CN(C)CCn1c(=O)c2ccc(NCCCN(C)CCCNc3ccc4c(=O)n(CCN(C)C)c(=O)n5c6ccc([N+](=O)[O-])cc6c(=O)c3c45)c3c(=O)c4cc([N+](=O)[O-])ccc4n(c1=O)c23
IC50 [1]: 0.19 nM
IC50 (MKN-45): 0.29 nM
Resistance index (LoVo [2]): 9
IC50 (LoVo [3]): 67 nM
Binding site preference (Nucleic Acid): 2.4
Growth (SNB-19 [4]): -66%
IC50 (HCT-116): 1.1 nM
Growth (DU-145 [5]): -13%
Growth (DU-145 [6]): 35%
Growth [7]: -69%
Growth [8]: -56%
Growth [9]: 16%
IC50 (PC-3): 4.5 nM
IC50 [10]: 380 nM
IC50 (LoVo [11]): 7.6 nM
Growth (SNB-19 [12]): -25%
Growth (SNB-19 [13]): 37%
Growth (786-0 [14]): -63%
Growth (786-0 [15]): -4%
Growth (786-0 [16]): 33%
Growth (MCF7 [17]): -2%
Growth (MCF7 [18]): 21%
Growth (SW-620 [19]): -16%
Growth (SW-620 [20]): 5%
Growth (SW-620 [21]): 42%
Growth (NCI-H460 [22]): -60%
Growth (NCI-H460 [23]): -36%
Growth (NCI-H460 [24]): 10%
Growth (MOLT-4 [25]): -50%
Growth (MOLT-4 [26]): -31%
Growth (MOLT-4 [27]): -2%
Growth (OVCAR-4 [28]): -65%
Growth (OVCAR-4 [29]): -54%
Growth (OVCAR-4 [30]): 31%
Growth (DU-145 [31]): -83%
IC50 [32]: 42 nM
IC50 [33]: 0.93 nM
IC50 [34]: 1.3 nM
IC50 [35]: 2.9 nM
IC50 (HT-29): < 0.1 nM
Growth (MCF7 [36]): -55%
IC50 [37]: 11 nM
